# From PubChem BioAssay
# Active and inactive are the calls of the source.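 The calls were made as follows, unless noted: active = viability at or under a set limit in both replicates, limit being median viability minus 3 SD (cut at about 48% in these data, passing the limit was not always enough); inconclusive = at or under the limit in just one replicate; inactive = at or above the limit in both replicates.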
# Legend:
# [1] = Her2 expression decrease, cell viability multiplex – SKBR3 breast tumor cells, AlphaScreen, ATP viability, primary screen (AID 461;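 active = Her2 level under about 52% in both replicate screens, with viability over 70% of control, limit read from the data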;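 as to Her2 level: lower value means less Her2 protein in the cells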;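 as to viability: percent of carrier control wells set as 100% viability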); conditions: SKBR3 Her2 protein level, 18-24 h, measured here: SKBR3 viability, ATP luminescence, at 10 µM
# [2] = biological target: Receptor tyrosine-protein kinase erbB-2 (Homo sapiens) (UniProt P04626); test: as above; conditions: 18-24 h, at 10 µM, stronger effect = lower value
# [3] = reduced viability of SK-BR-3 breast cancer cells – cell-based, 24 h, human, pilot screen (AID 572;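 active = viability at or below 10% of carrier control in both of two separate runs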;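 also: compound exposure lasted between 18 and 24 h rather than exactly 24 h; 100% = carrier-treated control wells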); conditions: SK-BR-3 viability, CellTiter-Glo luminescence, at 10 µM, stronger effect = lower value
# [4] = HUVEC growth inhibition – cell-based, human, primary screen (AID 575;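 active = viability at or below 30% in both replicate assays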;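 also: 100% = median of untreated cell wells with 0.1% DMSO on each plate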); conditions: HUVEC proliferation, CellTiter-Glo luminescence, 72 h; at 10 µM; stronger effect = lower value
# How it was run: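 Assay system: Primary human umbilical vein endothelial cells | Quantity: 1250 cells per well | Medium: Supplemented EBM, 2% fetal bovine serum | Detection: CellTiter-Glo luminescence measuring cellular ATP | Read-out: % viability vs DMSO wells | Plate: Collagen-coated 384-well format | Times: 72 h exposure, 37 °C, 5% CO2, 30 min RT equilibration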
# [5] = H69AR cell proliferation blockers – human, duplicate replicates, primary screen (AID 580); conditions: H69AR lung tumor cells viability, ATP luminescence, 72 h; at 10 µM; stronger effect = lower value;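 also: 100% = mean luminescence of untreated wells and 0% = no signal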
# [6] = MRP1 drug-resistance reversers in H69AR cells – cell-based, doxorubicin co-treatment, pilot screen (AID 601;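 active = viability loss from added drug above about 55%, and viability with drug at most 40%, in both replicates, limit read from the data, passing the limit was not always enough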); conditions: CellTiter-Glo, 72 h, at 10 µM; for differential viability (reversal): stronger effect = higher value
# [7] = yeast transport mutant growth inhibition pilot in 384-well plates, post-Golgi transport modulator project (AID 636; in the data active = inhibition above about 31%); conditions: absorbance 615 nm, about 18 h, stronger effect = higher value
# [8] = growth suppression of yeast trafficking mutant, preliminary HTS, modulators of trafficking downstream of Golgi apparatus project, 1536-format plate, OD 615 nm (AID 637; in the data active = inhibition above about 30%); conditions: yeast transport mutant growth, absorbance 615 nm, 18 h; stronger effect = higher value
# [9] = H69AR cells + 2 uM doxorubicin, measured here: viability with 2 uM doxorubicin, stronger effect = lower value
# [10] = H69AR cells, compound alone cytotoxicity
# Chain of Receptor tyrosine-protein kinase erbB-2 (Homo sapiens) (P04626 whole entry, looked up): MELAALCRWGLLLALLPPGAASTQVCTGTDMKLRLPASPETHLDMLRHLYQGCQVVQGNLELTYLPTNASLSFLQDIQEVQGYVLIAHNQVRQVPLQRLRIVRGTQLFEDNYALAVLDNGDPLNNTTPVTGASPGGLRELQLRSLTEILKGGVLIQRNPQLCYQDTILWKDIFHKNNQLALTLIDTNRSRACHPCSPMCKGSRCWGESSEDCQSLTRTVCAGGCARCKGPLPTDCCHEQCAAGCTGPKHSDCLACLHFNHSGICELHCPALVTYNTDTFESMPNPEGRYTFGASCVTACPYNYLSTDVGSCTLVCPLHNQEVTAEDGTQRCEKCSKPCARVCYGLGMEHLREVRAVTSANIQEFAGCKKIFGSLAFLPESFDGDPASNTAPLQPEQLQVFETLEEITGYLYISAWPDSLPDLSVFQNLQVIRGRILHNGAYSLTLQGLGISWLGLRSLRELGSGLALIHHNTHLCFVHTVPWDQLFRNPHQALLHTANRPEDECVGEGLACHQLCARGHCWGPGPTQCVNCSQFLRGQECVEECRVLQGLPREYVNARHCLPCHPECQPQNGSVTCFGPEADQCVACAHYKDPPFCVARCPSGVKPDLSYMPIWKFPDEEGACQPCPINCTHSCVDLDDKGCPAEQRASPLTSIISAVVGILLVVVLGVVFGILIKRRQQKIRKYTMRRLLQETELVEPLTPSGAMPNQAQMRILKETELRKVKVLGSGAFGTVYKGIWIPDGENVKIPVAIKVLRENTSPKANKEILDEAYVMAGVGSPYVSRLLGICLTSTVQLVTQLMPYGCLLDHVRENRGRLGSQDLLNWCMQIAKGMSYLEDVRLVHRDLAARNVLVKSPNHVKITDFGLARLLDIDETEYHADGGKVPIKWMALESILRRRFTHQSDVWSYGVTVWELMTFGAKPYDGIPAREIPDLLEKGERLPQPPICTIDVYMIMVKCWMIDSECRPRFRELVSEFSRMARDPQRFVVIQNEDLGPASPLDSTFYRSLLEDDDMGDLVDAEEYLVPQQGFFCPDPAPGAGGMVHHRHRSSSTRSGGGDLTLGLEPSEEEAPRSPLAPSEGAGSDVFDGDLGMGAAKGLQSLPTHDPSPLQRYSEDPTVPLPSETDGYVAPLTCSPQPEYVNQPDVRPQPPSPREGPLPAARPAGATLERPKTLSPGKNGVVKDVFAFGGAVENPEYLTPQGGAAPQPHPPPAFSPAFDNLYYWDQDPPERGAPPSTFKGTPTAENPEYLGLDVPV
Compound,viability [1],Her2 level [2],viability [3],viability [4],viability [5],differential viability (reversal) ([6]; H69AR cells + 2 uM doxorubicin),"viability [6, 9]","viability [6, 10]",inhibition [7],inhibition [8]
COc1cc2c(cc1OC)C(c1ccccc1O)N(C1CC(=O)N(c3ccccc3)C1=O)CC2 (stereo not given),113%,96.5% (inactive),113% (inactive),97.7% (inactive),99.8% (inactive),18.3% (inactive),81.5%,99.8%,-4.42% (inactive),-5.08% (inactive)
COc1ccccc1OCc1ccc(C(=O)Nc2ccncc2)o1,79.5%,92% (inactive),79.5% (inactive),84.9% (inactive),89.4% (inactive),-0.005% (inactive),89.4%,89.4%,-3.07% (inactive),6.61% (inactive)
CC(C)Oc1ccc(C2C(C(=O)c3ccco3)=C(O)C(=O)N2CCCN(C)C)cc1 (stereo not given),89%,99.5% (inactive),89% (inactive),118% (inactive),110% (inactive),8.15% (inactive),102%,110%,-1.18% (inactive),8.2% (inactive)
CN1CCN(C(=O)c2cnn3c(C(F)F)cc(C4CC4)nc23)CC1,95%,88.5% (inactive),95% (inactive),103% (inactive),94.4% (inactive),9.3% (inactive),85.1%,94.4%,-2.63% (inactive),3.23% (inactive)
Cc1nc2sc(C(c3cccc(F)c3)N3CCN(C(=O)c4ccco4)CC3)c(O)n2n1 (stereo not given),94%,109% (inactive),94% (inactive),120% (inactive),99.3% (inactive),2.58% (inactive),96.7%,99.3%,-5% (inactive),-9.83% (inactive)
Cn1c(=O)c2c(-c3ccncc3)c3c(nc2n(C)c1=O)-c1ccccc1C3=O,94%,104% (inactive),94% (inactive),98.4% (inactive),95% (inactive),2.95% (inactive),92%,95%,-1.6% (inactive),9.37% (inactive)
COc1ccc(-c2nnn(CCc3nn[nH]n3)n2)cc1OC,119%,98.5% (inactive),119% (inactive),96.9% (inactive),95.5% (inactive),-3.76% (inactive),99.2%,95.5%,-3.6% (inactive),9.18% (inactive)
CCN(CC)C(=O)c1ccc(NS(=O)(=O)c2ccccc2)cc1,89.5%,130% (inactive),89.5% (inactive),111% (inactive),86.1% (inactive),-1.12% (inactive),87.3%,86.1%,-1.32% (inactive),-3.44% (inactive)
CCCNC(=O)C1=C(C)C(=O)OC12CCC(C)CC2 (stereo not given),94.5%,102% (inactive),94.5% (inactive),87.2% (inactive),95.3% (inactive),5.14% (inactive),90.2%,95.3%,2.27% (inactive),3.61% (inactive)
O=C(CCNC(=O)Cn1ccc2ccccc2c1=O)NCCN1CCN(c2ccccc2F)CC1,96%,92% (inactive),96% (inactive),99.2% (inactive),88.1% (inactive),9.11% (inactive),79%,88.1%,-4.87% (inactive),-1.45% (inactive)
Cc1ccc(S(=O)(=O)NCCNC(=O)C2CCCNC2=O)cc1 (stereo not given),93.5%,86.5% (inactive),93.5% (inactive),103% (inactive),105% (inactive),12% (inactive),92.9%,105%,-4.67% (inactive),1.8% (inactive)
O=C(Cn1c(NCCO)nc2ccccc21)c1ccccc1,100%,100% (inactive),100% (inactive),99.6% (inactive),104% (inactive),3.85% (inactive),101%,104%,-2.16% (inactive),2.7% (inactive)
COc1ccc(C(O)Cn2c(=N)n(CCCN(C)C)c3ccccc32)cc1 (stereo not given),78.5%,102% (inactive),78.5% (inactive),90.3% (inactive),97.5% (inactive),6.39% (inactive),91.1%,97.5%,-0.26% (inactive),-6.51% (inactive)
Cc1nc2sc(C(c3cccc(F)c3)N3CCC(C)CC3)c(O)n2n1 (stereo not given),88%,77% (inactive),88% (inactive),101% (inactive),96.3% (inactive),9.65% (inactive),86.7%,96.3%,-6.71% (inactive),1.75% (inactive)
CC(=O)Nc1ccc(S(=O)(=O)n2cnc(C)c2)cc1,91%,93.5% (inactive),91% (inactive),102% (inactive),104% (inactive),3.98% (inactive),99.6%,104%,-0.53% (inactive),-5% (inactive)
CCc1cc2c(=O)c(-c3cscn3)coc2cc1O,108%,96% (inactive),108% (inactive),63.5% (inactive),88.8% (inactive),-13% (inactive),102%,88.8%,-1.32% (inactive),2.95% (inactive)
Cc1nc2oc3c(NCc4ccccn4)ncnc3c2c2c1COC(C)(C)C2,90%,89% (inactive),90% (inactive),85.9% (inactive),99.2% (inactive),7.06% (inactive),92.2%,99.2%,-4.4% (inactive),-1.59% (inactive)
CCc1nnc(NC(=O)c2ccc(-c3cccc(C(F)(F)F)c3)o2)s1,102%,130% (inactive),102% (inactive),102% (inactive),91.4% (inactive),11.2% (inactive),80.2%,91.4%,-5.6% (inactive),-4.03% (inactive)
O=C(c1cccs1)c1cn(CC(=O)N2CCc3ccccc3C2)c2ccccc12,93%,108% (inactive),93% (inactive),86.1% (inactive),86.9% (inactive),7.43% (inactive),79.5%,86.9%,-6.13% (inactive),1.45% (inactive)
Cc1ccc(N(Cc2ccco2)C(=O)c2cccc(S(=O)(=O)N(C)C)c2)cc1,97.5%,104% (inactive),97.5% (inactive),88.4% (inactive),96.7% (inactive),-2.84% (inactive),99.6%,96.7%,0.53% (inactive),-1% (inactive)
Cc1nnc(N(C)C(=O)c2cccnc2)s1,110%,110% (inactive),110% (inactive),93.1% (inactive),88.7% (inactive),1.22% (inactive),87.5%,88.7%,0.96% (inactive),3.33% (inactive)
CC(=O)N1CCc2cc(S(=O)(=O)CCC(=O)N3CCN(C(=O)c4ccco4)CC3)ccc21,99%,88.5% (inactive),99% (inactive),104% (inactive),98.2% (inactive),10.1% (inactive),88.1%,98.2%,-5.47% (inactive),2.95% (inactive)
CCN(CC)S(=O)(=O)c1ccc(C(=O)N2CCN=C2SCc2cccnc2)cc1,82.5%,95.5% (inactive),82.5% (inactive),79.7% (inactive),84.5% (inactive),-3.98% (inactive),88.5%,84.5%,-3.38% (inactive),-3.02% (inactive)
Cc1sc2nc(SCc3nc4ccccc4[nH]3)n(Cc3ccco3)c(=O)c2c1C,96.5%,92.5% (inactive),96.5% (inactive),91.7% (inactive),84.6% (inactive),8.02% (inactive),76.6%,84.6%,-0.13% (inactive),-1.8% (inactive)
CCOc1ccccc1N1CCN(C(=O)c2ccncc2)CC1,97%,100% (inactive),97% (inactive),90.2% (inactive),93.6% (inactive),13.4% (inactive),80.2%,93.6%,-2.99% (inactive),-9.34% (inactive)
CCn1c(CNc2ccc(C)cc2)nnc1SCC(=O)NCc1ccccc1,89%,100% (inactive),89% (inactive),91.1% (inactive),86.6% (inactive),-0.975% (inactive),87.6%,86.6%,0.13% (inactive),3.93% (inactive)
CCn1ncc(C2=NOC(C(=O)NCc3ccc(Cl)cc3)C2)c1C (stereo not given),83.5%,69.5% (inactive),83.5% (inactive),38.7% (inactive),24.4% (active),-29.8% (inactive),54.2%,24.4%,-2.89% (inactive),-0.32% (inactive)
Cc1cc(C)c2c(n1)nn1c(NCCCN3CCOCC3)cc(C)nc21,106%,79% (inactive),106% (inactive),98.8% (inactive),97.7% (inactive),7.13% (inactive),90.6%,97.7%,-5.54% (inactive),2.38% (inactive)
COc1ccc2[nH]c(=O)c(CN(Cc3cccs3)Cc3nnnn3C(C)(C)C)cc2c1,77.5%,90% (inactive),77.5% (inactive),58.7% (inactive),73.5% (inactive),7.29% (inactive),66.2%,73.5%,-6.13% (inactive),-0.95% (inactive)
